# Source: ChEMBL document CHEMBL1128448, “Synthesis and antifungal activity of new azole derivatives containing an N-acylmorpholine ring” (1995)
# What was measured:
# Mus musculus = assay: In vivo evaluation of % survival rate after peroral administration on 7th day at dose 0.5 mg/kg; type: functional; conditions: route oral
# Cryptococcus neoformans = assay: Evaluation of In vitro antifungal activity against Cryptococcus neoformans 87 by broth macro dilution method; type: functional
# Procedure, shortened: (§1)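 Yeast MIC and MFC by broth macrodilution per NCCLS M27-P in RPMI-1640 buffered with 0.165 M MOPS. Fluconazole in sterile water, other drugs in DMSO. C. parapsilosis ATCC 22019 is the reference strain in each run. MIC is the lowest concentration with turbidity ≤ the 80% inhibition standard. For MFC, 0.04 mL from clear tubes is plated on Sabouraud agar; MFC is the lowest concentration giving ≤1 colony.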
# Trichophyton benhamiae = assay: In vitro evaluation of minimum inhibitory concentration against Trichophyton mentagrophytes 23; type: functional, Arthroderma benhamiae; conditions: Trichophyton benhamiae; read-out: MIC
# Procedure, shortened: (§2)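 Stocks are 800 μg/mL in 50% ethanol. Each plate gets 10 μL of inoculum at 10^5 cfu/mL. Incubation at 25 °C, 48 h for yeasts and 120 h for dermatophytes and molds. Organisms are ATCC strains or clinical isolates.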
# Mus sp. [1] = assay: In vivo evaluation of % survival rate after peroral administration on 5th day at dose 1 mg/kg; type: functional; conditions: Mus sp., po
# Nakaseomyces glabratus = assay: Evaluation of In vitro antifungal activity against Torulopsis glabrata 78 by broth macro dilution method; type: functional; procedure, shortened: as §1
# Kluyveromyces marxianus [2] = assay: In vitro evaluation of minimum inhibitory concentration against Candida pseudotropicalis 13; type: functional; conditions: Kluyveromyces marxianus; read-out: MIC; procedure, shortened: as §2
# Pichia kudriavzevii [3] = assay: Evaluation of In vitro antifungal activity against Candida krusei 70 by broth macro dilution method; type: functional; procedure, shortened: as §1
# Candida albicans [4] = assay: Evaluation of In vitro antifungal activity against Candida albicans 31 by broth macro dilution method; type: functional; procedure, shortened: as §1
# Kluyveromyces marxianus [5] = assay: Evaluation of In vitro antifungal activity against Candida pseudotropicalis ATCC 28838 by broth macro dilution method; type: functional; procedure, shortened: as §1
# Mus sp. [6] = assay: In vivo evaluation of % survival rate after peroral administration on 3rd day at dose 0.5 mg/kg; type: functional; conditions: route oral
# Rhodotorula mucilaginosa = assay: In vitro evaluation of minimum inhibitory concentration against Rhodotorula rubra 16; type: functional; conditions: Rhodotorula mucilaginosa; read-out: MIC; procedure, shortened: as §2
# Candida parapsilosis = assay: Evaluation of In vitro antifungal activity against Candida parapsilosis C74 by broth macro dilution method; type: functional; conditions: Lodderomyces parapsilosis; procedure, shortened: as §1
# Pichia kudriavzevii [7] = assay: Evaluation of In vitro antifungal activity against Candida krusei C64 by broth macro dilution method; type: functional; procedure, shortened: as §1
# Candida albicans [8] = assay: Evaluation of In vitro antifungal activity against Candida albicans 406 by broth macro dilution method; type: functional; procedure, shortened: as §1
# Candida albicans [9] = assay: Evaluation of In vitro antifungal activity against Candida albicans 76 by broth macro dilution method; type: functional; procedure, shortened: as §1
# Mus sp. [10] = assay: In vivo evaluation of % survival rate after peroral administration on 9th day at dose 0.5 mg/kg; type: functional; conditions: Mus sp., po
# Kluyveromyces marxianus [11] = assay: Evaluation of In vitro antifungal activity against yeasts by broth macro dilution method; type: functional; procedure, shortened: as §1
# Aspergillus niger = assay: In vitro evaluation of minimum inhibitory concentration against Aspergillus niger 18; type: functional; conditions: Aspergillus niger; read-out: MIC; procedure, shortened: as §2
# Nannizzia gypsea = assay: In vitro evaluation of minimum inhibitory concentration against Microsporum gypseum 22; type: functional; procedure, shortened: as §2
# [12] = tested on: Meyerozyma guilliermondii; assay: In vitro evaluation of minimum inhibitory concentration against Candida guilliermondii 26; type: functional; procedure, shortened: as §2
# Candida albicans [13] = assay: In vivo evaluation of minimum inhibitory concentration against Candida albicans 60; type: functional; conditions: Candida albicans; read-out: MIC
# Procedure, shortened: (§3)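 Broth macrodilution MIC following NCCLS M27-P, in RPMI-1640 buffered with 0.165 M MOPS. Fluconazole was dissolved in water and other drugs in DMSO. C. parapsilosis ATCC 22019 served as the reference strain in every run. MIC was the lowest concentration giving turbidity at or below the 80% inhibition standard.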
# [14] = tested on: Meyerozyma guilliermondii; assay: Evaluation of In vitro antifungal activity against Candida guilliermondii 26 by broth macro dilution method; type: functional; procedure, shortened: as §1
# Mus sp. [15] = assay: In vivo evaluation of % survival rate after peroral administration on 5th day at dose 0.5 mg/kg; type: functional; conditions: route oral
# Aspergillus flavus = assay: In vitro evaluation of minimum inhibitory concentration against Aspergillus flavus 19; type: functional; conditions: Aspergillus flavus; read-out: MIC; procedure, shortened: as §2
# Aspergillus fumigatus = assay: In vitro evaluation of minimum inhibitory concentration against Aspergillus fumigatus 33; type: functional; procedure, shortened: as §2
# Mus sp. [16] = assay: In vivo evaluation of % survival rate after peroral administration on 7th day at dose 1 mg/kg; type: functional; conditions: Mus sp., po
# Candida albicans [17] = assay: In vivo evaluation of minimum inhibitory concentration against Candida albicans 406; type: functional; conditions: Candida albicans; read-out: MIC; procedure, shortened: as §3
smiles,measurement,setting,value
C[C@@H](NC(=O)c1ccc(C(F)(F)F)cc1)[C@](O)(Cn1cncn1)c1ccc(F)cc1F,survival at 0.5 mg/kg,Mus musculus,95%
same,MFC,Cryptococcus neoformans,> 64 mg/L
same,MIC,Cryptococcus neoformans,0.5 mg/L
same,MIC,Trichophyton benhamiae,40 mg/L
same,survival at 1 mg/kg,Mus sp. [1],100%
same,MFC,Nakaseomyces glabratus,> 64 mg/L
same,MIC,Nakaseomyces glabratus,8 mg/L
same,MIC,Kluyveromyces marxianus [2],40 mg/L
same,MFC,Pichia kudriavzevii [3],8 mg/L
same,MIC,Pichia kudriavzevii [3],2 mg/L
same,MFC,Candida albicans [4],> 64 mg/L
same,MIC,Candida albicans [4],< 0.031 mg/L
same,MFC,Kluyveromyces marxianus [5],2 mg/L
same,survival at 0.5 mg/kg,Mus sp. [6],100%
same,MIC,Rhodotorula mucilaginosa,1.25 mg/L
same,MFC,Candida parapsilosis,0.125 mg/L
same,MIC,Candida parapsilosis,≤ 0.031 mg/L
same,MFC,Pichia kudriavzevii [7],16 mg/L
same,MIC,Pichia kudriavzevii [7],4 mg/L
same,MFC,Candida albicans [8],> 64 mg/L
same,MIC,Candida albicans [8],< 0.031 mg/L
same,MFC,Candida albicans [9],> 64 mg/L
same,MIC,Candida albicans [9],< 0.031 mg/L
same,survival at 0.5 mg/kg,Mus sp. [10],70%
same,MIC,Kluyveromyces marxianus [11],< 0.031 mg/L
same,MIC,Aspergillus niger,40 mg/L
same,MIC,Nannizzia gypsea,10 mg/L
same,MIC,[12],0.63 mg/L
same,MIC,Candida albicans [13],0.15 mg/L
same,MFC,[14],4 mg/L
same,MIC,[14],0.25 mg/L
same,survival at 0.5 mg/kg,Mus sp. [15],100%
same,MIC,Aspergillus flavus,20 mg/L
same,MIC,Aspergillus fumigatus,20 mg/L
same,survival at 1 mg/kg,Mus sp. [16],100%
same,MIC,Candida albicans [17],0.15 mg/L
